Screening results: PubChem, Sanford-Burnham Center for Chemical Genomics
Apaf1 activ: human Apaf-1 activation. Apaf-1 apoptosome caspase-3 activation, DEVD-Rh110 fluorescence; stronger effect = lower value. activity change, negative = activation, % at 20 µM. 330,000 tested, 0.31% active;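 active = activity change at or below -40% at 20 µM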
Target sequence (O14727 whole entry, looked up): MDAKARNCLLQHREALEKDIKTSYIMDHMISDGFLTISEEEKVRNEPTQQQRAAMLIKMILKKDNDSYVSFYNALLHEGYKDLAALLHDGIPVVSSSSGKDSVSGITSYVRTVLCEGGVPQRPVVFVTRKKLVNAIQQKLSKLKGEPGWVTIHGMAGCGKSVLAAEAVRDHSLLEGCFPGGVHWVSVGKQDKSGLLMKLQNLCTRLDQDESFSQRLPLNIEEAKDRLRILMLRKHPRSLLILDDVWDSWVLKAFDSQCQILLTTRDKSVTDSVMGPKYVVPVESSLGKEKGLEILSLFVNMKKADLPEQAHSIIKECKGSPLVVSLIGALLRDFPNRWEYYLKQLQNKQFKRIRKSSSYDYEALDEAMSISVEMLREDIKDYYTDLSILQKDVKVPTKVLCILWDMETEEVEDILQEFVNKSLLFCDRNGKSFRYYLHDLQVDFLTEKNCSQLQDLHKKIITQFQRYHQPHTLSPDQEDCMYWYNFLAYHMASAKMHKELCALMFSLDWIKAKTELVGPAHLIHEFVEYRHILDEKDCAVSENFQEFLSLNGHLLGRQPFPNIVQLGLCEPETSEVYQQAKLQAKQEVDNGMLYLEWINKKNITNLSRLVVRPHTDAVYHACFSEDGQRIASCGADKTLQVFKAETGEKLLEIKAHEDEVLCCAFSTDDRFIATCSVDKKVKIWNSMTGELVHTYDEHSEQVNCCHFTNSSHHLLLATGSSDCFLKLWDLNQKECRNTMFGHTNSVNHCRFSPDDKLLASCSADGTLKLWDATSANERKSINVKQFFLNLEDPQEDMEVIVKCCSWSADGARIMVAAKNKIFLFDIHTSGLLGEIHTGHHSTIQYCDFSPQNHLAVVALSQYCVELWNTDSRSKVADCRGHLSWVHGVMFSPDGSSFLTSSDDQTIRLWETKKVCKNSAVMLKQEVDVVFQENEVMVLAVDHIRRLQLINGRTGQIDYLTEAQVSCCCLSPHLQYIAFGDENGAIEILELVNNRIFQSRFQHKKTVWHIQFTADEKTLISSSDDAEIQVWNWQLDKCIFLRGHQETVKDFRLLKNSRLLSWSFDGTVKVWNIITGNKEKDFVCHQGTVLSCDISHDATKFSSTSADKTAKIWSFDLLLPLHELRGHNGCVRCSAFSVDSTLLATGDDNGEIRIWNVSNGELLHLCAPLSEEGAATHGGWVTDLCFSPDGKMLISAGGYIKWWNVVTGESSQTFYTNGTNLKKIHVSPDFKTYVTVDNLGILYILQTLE
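System: Reconstituted apoptosome of Apaf-1, cytochrome c, caspase-9, procaspase-3 | Reagent: dATP, cytochrome c, and (Z-DEVD)2-Rh110 caspase-3 substrate | Times: 30 min compound preincubation and 50 min reaction, both room temperature | Detection: Caspase-3-released Rh110 fluorescence, 540 nm emission, 480 nm excitation | Measure: Caspase-3 activity via Apaf-1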
Rh110 interf act: counter-screen for Apaf-1 activators: fluorescence interference; shares compounds with Apaf1 activ; Rh110 fluorescence interference, quenched caspase reaction, Ex480/Em540; fluorescence interference (activity change), % at 20 µM, hits read low; 980 tested, under 10 active;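 active = mean activity change at or below -40% when tested at 20 µM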
Apaf-1 act conf: Apaf-1 (human) activation, single-dose confirmed; shares compounds with Apaf1 activ; reconstituted apoptosome caspase-3 activity, DEVD-Rh110 fluorescence; stronger effect = lower value; activity change, negative = activation, % at 20 µM; 980 tested, 5% active; AID 504617;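 active = mean activity change at or below -40%, meaning activation of 40% or more, at 20 µM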
Starred values were filed as active, the others as inactive. The list is a sample of the results.

Screening CCS(=O)(=O)NCCc1csc(C)n1 returned Apaf1 activ -484*, Rh110 interf act 8 and Apaf-1 act conf 12.
COC(=O)c1ccc(NC(=S)N2CCN(Cc3ccc(Cl)cc3)CC2)cc1 was read as Apaf1 activ -350*, Rh110 interf act 7 and Apaf-1 act conf 10.
`CCc1cc2c(=O)nc3n(c2s1)Cc1ccccc1/C3=C(/O)c1cccc([N+](=O)[O-])c1` gave Apaf1 activ -198*, Rh110 interf act 0 and Apaf-1 act conf 24.
`COC(=O)c1ccc(N2CC3CNC(=O)C2(C(=O)OC)N3C)cc1` (stereo not given) gave Apaf1 activ -6.
For COc1ccc(-c2nc(-c3ccc(Br)o3)no2)cc1OC the results were Apaf1 activ -45*, Rh110 interf act 7 and Apaf-1 act conf 17.
Screening Cc1cccc(C(=O)N/N=C/c2ccncc2)c1 returned Apaf1 activ -45*, Rh110 interf act 2 and Apaf-1 act conf 13.
CS(=O)(=O)c1nc(-c2ccc(Br)cc2)cc(-c2ccccc2)c1C#N was read as Apaf1 activ 47.
O=C(Nc1cccc(C(F)(F)F)c1)c1ccc2nc(-c3ccco3)c(-c3ccco3)nc2c1 was read as Apaf1 activ 66.
`Nc1cc(N)c(OCC(F)(F)F)cc1OCC(F)(F)F` gave Apaf1 activ 84.
Screening C#CCOCCOCCOCCNc1nc(N2CCN(C(=O)[C@H]([C@@H](C)CC)n3cc([C@@H](N)CC(C)C)nn3)CC2)nc(N2CCN(C(=O)[C@H](Cc3cc4ccccc4[nH]3)n3cc([C@@H](N)CC(C)C)nn3)CC2)n1 returned Apaf1 activ 58.
O=C(NCc1ccc2c(c1)OCO2)c1cc(-c2ccccc2)c(N2CCOCC2)s1 was read as Apaf1 activ -287*, Rh110 interf act 8 and Apaf-1 act conf 22.
Screening Cc1ccc(Sc2ncccc2C(=O)NCc2cc([N+](=O)[O-])ccc2O)c(C)c1 returned Apaf1 activ -48*, Rh110 interf act -6 and Apaf-1 act conf 12.
For CCOc1ccc(NC(=O)CN(C)C(=O)c2ccccc2OCc2cccc(C)c2)cc1OCC the results were Apaf1 activ 46.
CCN(Cc1ccccc1)C(=O)c1c[nH]c2ccc(S(=O)(=O)N(C)CCC#N)cc2c1=O was read as Apaf1 activ -55*, Rh110 interf act 4 and Apaf-1 act conf 5.
Screening C#CCOCCOCCOCCNc1nc(N2CCN(C(=O)CCCCCCCCCCNC(=O)[C@H](CCCCN)n3cc(C[C@@H](C)CC)nn3)CC2)nc(N2CCN(C(=O)CCCCCCCCCCNC(=O)[C@H](CCCN=C(N)N)n3cc(C[C@@H](C)CC)nn3)CC2)n1 returned Apaf1 activ 55.
For O=C(O)c1cc(O)c2c(c1)[C@@H]([C@H]1c3cc(C(=O)O)cc(O)c3C(=O)c3c(O[C@@H]4O[C@H](CO)[C@@H](O)[C@H](O)[C@H]4O)cccc31)c1cccc(O[C@@H]3O[C@H](CO)[C@@H](O)[C@H](O)[C@H]3O)c1C2=O the results were Apaf1 activ 99.
`O=C(OCC(=O)N1CCN(S(=O)(=O)c2ccc(Cl)cc2)CC1)c1ccc([N+](=O)[O-])o1` gave Apaf1 activ 69.
Screening CCN1/C(=C/c2ccc3cc(C)ccc3[n+]2CC)Sc2ccc3sccc3c21 returned Apaf1 activ 62.
`Cc1[nH]n(-c2ccccc2)c(=O)c1C(c1cccc([N+](=O)[O-])c1)c1c(C)[nH]n(-c2ccccc2)c1=O` gave Apaf1 activ 64.
For Fc1ccc(NC(=S)Nc2cccc3cnccc23)cc1 the results were Apaf1 activ 95.
CN(C)CCCN(C(=O)c1ccc(S(=O)(=O)N2CCCCC2)cc1)c1nc2cc3c(cc2s1)OCO3 was read as Apaf1 activ 42.
Screening CC(C)C(=O)NC(c1cccs1)c1cc([N+](=O)[O-])c2cccnc2c1O (stereo not given) returned Apaf1 activ 68.
Screening CCCCn1c(NC(=O)c2ccc(Br)o2)c(S(=O)(=O)c2ccccc2)c2nc3ccccc3nc21 returned Apaf1 activ 71.
`O=C(CSc1ccc2nnc(CCNC(=O)c3ccccc3)n2n1)Nc1ccccc1` gave Apaf1 activ -293*, Rh110 interf act 3 and Apaf-1 act conf -3.
`O=C(CSc1ccc2nnc(-c3ccccc3)n2n1)N1CCCCC1` gave Apaf1 activ -113*, Rh110 interf act 2 and Apaf-1 act conf 9.
`Cc1ccc(CN(C)C(=O)CSc2nnc3n2CCCCC3)c(C)c1` gave Apaf1 activ -42*, Rh110 interf act -8 and Apaf-1 act conf 6.
CN1CCc2cccc3c2C1Cc1ccc(O)c(O)c1-3 (stereo not given) was read as Apaf1 activ 50.
For Cc1ccc(C(=O)N/C(=C\c2ccc(-c3ccccc3[N+](=O)[O-])o2)C(=O)NCCCN2CCOCC2)cc1 the results were Apaf1 activ 65.
Screening c1ccc(C2(CN3CCNC[C@H]3Cc3cccc4ccccc34)CC2)cc1 returned Apaf1 activ 53.
For COc1ccc2sc3ccccc3c(=O)c2c1 the results were Apaf1 activ -77*, Rh110 interf act 1 and Apaf-1 act conf 16.
Cc1ccc(SCC(=O)OCC(=O)NCCNC(=O)COC(=O)CSc2ccc(C)c(C)c2)cc1C was read as Apaf1 activ 40.
Cc1ccc(S(=O)(=O)Nc2ccccc2F)cc1C(=O)NCc1ccco1 was read as Apaf1 activ -54*, Rh110 interf act 11 and Apaf-1 act conf 11.
O=C(COc1ccccc1[N+](=O)[O-])N/N=C/c1ccncc1 was read as Apaf1 activ -53*, Rh110 interf act 9 and Apaf-1 act conf 15.
`Cc1cc(OC(=O)c2ccccc2)n(CCC#N)n1` gave Apaf1 activ 43.
COc1ccccc1-c1sc2cc3c(cc2c1-c1ccc(OCCN2CCCCC2)cc1)OCO3 was read as Apaf1 activ 59.
`O=C(CN(Cc1cccs1)C(=O)CNS(=O)(=O)c1ccc(Cl)cc1)NCC1CCCO1` (stereo not given) gave Apaf1 activ -292*, Rh110 interf act 1 and Apaf-1 act conf 9.
For Cc1cc2c(N)cccc2nn1 the results were Apaf1 activ 97.
COc1ccc(CNc2ccc3cn[nH]c3c2)c(OC)c1OC was read as Apaf1 activ 46.
For COc1ccccc1N1CCN(CC(O)COc2cccc3ccccc23)CC1 (stereo not given) the results were Apaf1 activ 17.
Cc1cc(/C=C\c2ccc3cc(N(C)C)ccc3[n+]2C)c(C)n1-c1ccccc1 was read as Apaf1 activ 43.
`COCc1ccc(C(=O)N2CCCC(Nc3ccc(C(C)C)cc3)C2)o1` (stereo not given) gave Apaf1 activ -107*, Rh110 interf act -3 and Apaf-1 act conf 10.
`COc1cc2cc(NC(C)=O)cc(NCc3ccccc3)c2cc1OC` gave Apaf1 activ 88.
Screening Cc1ccc2cc(C(c3nnnn3Cc3ccccc3)N3CCc4ccccc43)c(=O)[nH]c2c1 (stereo not given) returned Apaf1 activ 43.
O=C1OC(Nc2cc(Br)cc3cccnc23)c2ccccc21 (stereo not given) was read as Apaf1 activ 97.
CCN1CCN(C2=C(NS(=O)(=O)c3ccc(NC(C)=O)cc3)C(=O)c3ccccc3C2=O)CC1 was read as Apaf1 activ 74.
Screening COc1cc2c(cc1OC)-c1cc3ccc4c(c3c[n+]1CC2)OCO4 returned Apaf1 activ 73.
